The values below come from PubChem BioAssay.

The source made the active and inactive calls.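 Rule for the calls, unless noted: active = NADPH fluorescence slope more negative than the mean of all samples by about 3 SD, 99.7% confidence; inactive = the rest.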

Assay [1] is described as follows: inhibitors of TNFa-induced NFkB p65 translocation, primary screen, imaging, HUVEC, MLSMR starter and 10KST1 sets (AID 438;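 active = inhibition above 20% together with a positive visual image hit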;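 note: compound added about 3h40 before a 20 min TNFalpha stimulation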;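 for inhibition: signal is the nuclear over cytoplasmic p65 intensity ratio per well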). To be noted: HUVEC TNFa-induced p65 nuclear translocation; cell count: measured here: nuclei count (cytotoxicity indicator), at 2.08 µM; inhibition: at 2 µM, stronger effect = higher value, 0% TNFa-plus-vehicle, 100% no-TNFa wells.
A short description of assay [2]: endothelial E-selectin expression blockers – imaging, HUVEC, immunofluorescence, MLSMR starter and 10KST1 sets, primary screen (AID 487;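 active = visually confirmed hit in the image check and inhibition above 20%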;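 for inhibition: signal is fraction of cell area covered by stained E-selectin grains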;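 for nuclei count: 100% = median nuclei count of all wells on the same plate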). Particulars: HUVEC TNFalpha-induced E-selectin immunofluorescence imaging, at 2 µM; inhibition: stronger effect = higher value; nuclei count: measured here: cell number, toxicity.
Assay [3] in a line: Primary imaging screen for DUSP6 inhibitors that restore phospho-Erk in transfected HeLa cells, chemical complementation (AID 609;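 active = compounds giving at least 50% inhibition in the cell-based MKP-3 phosphatase rescue imaging test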;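 for inhibition: phospho-Erk level distribution per well compared with pooled transfected vehicle control wells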). To be noted: HeLa MKP-3 transfected, phospho-Erk imaging KS statistic, at 10 µM, cells stimulated with TPA for 15 min.
The target in assay [4] is Dual specificity protein phosphatase 6 (Homo sapiens) (UniProt Q16828). Described as above. To be noted: HeLa MKP-3 transfected, phospho-Erk imaging KS statistic; at 10 µM; stronger effect = higher value; cells stimulated with TPA for 15 min.
For assay [5], the target named is Voltage-gated potassium channel subunit beta-2 (Rattus norvegicus) (UniProt P62483). Put plainly: inhibitors of rat Kvbeta2 reductase activity – biochemical, NADPH fluorescence, primary screen (AID 622;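 active = fluorescence slope higher than the sample average by over 3 SD, cut at about -0.22 in these data, passing the limit was not always enough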;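 note: slope of raw intensity against log time taken from 70 to 1610 s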). To be noted: recombinant KvBeta, 4-cyanobenzaldehyde reduction, at 10 µM, stronger effect = higher value.
Assay [6] has the same target. The experiment in a line: enhancers of rat Kvbeta2 NADPH turnover – biochemical, NADPH fluorescence, primary screen (AID 623).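 Note: fluorescence intensity change per second fitted from 20 to 320 s.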 To be noted: Recombinant KvBeta, NADPH fluorescence decrease slope, 10 min; at 10 µM; stronger effect = lower value.
Assay [7] deals with Muscarinic acetylcholine receptor M4 (Homo sapiens) (UniProt P08173). Put plainly: M4-linked GIRK flux change, two-sided – cell-based, HEK293 M4/GIRK, thallium flux, BTC-AM, M4 allosteric agonist project, primary screen (AID 625;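 active = fluorescence slope after compound addition differing from the mean of all tested samples at 99.7% confidence, mostly higher but some lower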;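 note: thallium influx through GIRK channels coupled to M4 in HEK293 cells with BTC-AM dye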). Particulars: at 10 µM, actives lie on both sides. In short, it runs like this: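 assay system = HEK293 cells with M4 receptor and GIRK channels | medium = pH 7.3 thallium assay buffer | doses = 10 µM final, single point | timing = cells overnight at 37 °C, BTC-AM loading 1 h, reads 2 min total | signal = BTC-AM fluorescence, 1 Hz kinetic reads | read-out = post-addition slope, 15–24 s, of baseline-normalized fluorescence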

A short description of assay [8]: inhibitors of larval lipid processing in zebrafish, primary screen, whole organism, PED6 fluorescence, gall bladder and intestine (AID 686;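 active = a full or partial loss of lipid-probe fluorescence in the fish gall bladder, intestine or both, judged by eye; inactive = no fluorescence loss, or compound toxic to the fish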;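 note: larvae 5 to 7 days old with five fish per well; signal comes from phospholipase A2 cleavage of quenched PED6 carried via bile; overnight exposure to compound and PED6 before scoring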). Particulars: Zebrafish larvae PED6 lipid processing, fluorescence scoring; screened at 20 µM (by protocol). In short, it runs like this: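 Also added: quenched phospholipase substrate PED6, 100 nM final, ingested by larvae; System: zebrafish larvae, 5-7 d; Quantity: 5 larvae per well; Compound: 20 µM single dose; Schedule: overnight compound and PED6 incubation; Read-out: visual per-well fluorescence inhibition score; Measured by: By-eye fluorescence microscopy; Medium: E3.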

A short description of assay [9]: loss of swimming-algae plug formation – whole organism, Chlamydomonas reinhardtii, WT vs cilia-less mutant, absorbance, 96-well, primary screen (AID 463189;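 active = inhibition at or above 50% relative to wild type and mutant plate controls; inactive = inhibition below 50%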;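 note: 0% = wild type cc124 cells in DMSO and 100% = ciliumless bld1 mutant cells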). To be noted: Chlamydomonas reinhardtii gravitaxis, OD600 absorbance, 2 days; at 10 µM; stronger effect = higher value.
The mark [10] stands for this setting: measured here: cell density z-score.
Setting [11] is: measured here: nuclear c-Myc green intensity z-score.
[12] abbreviates: measured here: nuclear pErk red intensity z-score, stronger effect = higher value.

Chain of Muscarinic acetylcholine receptor M4 (Homo sapiens) (P08173 whole entry, looked up): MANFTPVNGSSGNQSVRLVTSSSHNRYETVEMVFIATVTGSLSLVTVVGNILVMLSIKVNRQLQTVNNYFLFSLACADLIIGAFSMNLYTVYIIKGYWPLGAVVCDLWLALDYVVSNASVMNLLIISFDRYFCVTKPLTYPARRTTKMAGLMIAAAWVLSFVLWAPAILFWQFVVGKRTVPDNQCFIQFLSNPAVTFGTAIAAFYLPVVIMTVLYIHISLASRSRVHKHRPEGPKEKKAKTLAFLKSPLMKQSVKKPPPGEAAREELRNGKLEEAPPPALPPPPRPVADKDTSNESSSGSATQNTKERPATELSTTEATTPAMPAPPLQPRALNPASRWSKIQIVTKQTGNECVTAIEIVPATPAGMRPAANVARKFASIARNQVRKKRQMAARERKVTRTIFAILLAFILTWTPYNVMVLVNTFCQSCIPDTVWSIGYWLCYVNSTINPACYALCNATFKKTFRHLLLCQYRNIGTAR
Chain of Voltage-gated potassium channel subunit beta-2 (Rattus norvegicus) (P62483 whole entry, looked up): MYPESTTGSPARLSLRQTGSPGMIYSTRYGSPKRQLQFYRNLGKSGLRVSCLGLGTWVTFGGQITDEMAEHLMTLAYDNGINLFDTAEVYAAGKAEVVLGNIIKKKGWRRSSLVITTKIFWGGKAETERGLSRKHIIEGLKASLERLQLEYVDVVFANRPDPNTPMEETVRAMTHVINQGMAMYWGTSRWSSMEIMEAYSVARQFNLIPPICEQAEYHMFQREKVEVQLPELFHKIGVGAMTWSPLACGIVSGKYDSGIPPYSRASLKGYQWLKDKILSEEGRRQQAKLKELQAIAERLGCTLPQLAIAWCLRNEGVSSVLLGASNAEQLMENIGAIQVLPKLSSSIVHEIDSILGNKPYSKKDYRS
Chain of Dual specificity protein phosphatase 6 (Homo sapiens) (Q16828 whole entry, looked up): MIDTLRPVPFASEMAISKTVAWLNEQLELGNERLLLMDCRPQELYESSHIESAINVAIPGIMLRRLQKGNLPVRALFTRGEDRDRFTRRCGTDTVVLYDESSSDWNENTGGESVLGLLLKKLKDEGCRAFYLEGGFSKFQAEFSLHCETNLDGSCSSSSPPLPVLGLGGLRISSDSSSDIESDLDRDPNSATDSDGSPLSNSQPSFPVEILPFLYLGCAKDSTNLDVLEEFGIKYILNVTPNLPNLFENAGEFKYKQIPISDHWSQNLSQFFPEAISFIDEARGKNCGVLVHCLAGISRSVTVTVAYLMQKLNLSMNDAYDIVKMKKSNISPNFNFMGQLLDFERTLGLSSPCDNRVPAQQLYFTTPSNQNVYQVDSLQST

For orientation: inhibition means the change of the read-out against control, counted positive when it falls. Consider `CCN1CCc2c(C#N)c(NCc3ccccc3)nc(N(CC)CC)c2C1`, for which the cell count in assay [1] was 554. Also, the inhibition in [1] is -13.9% (inactive); in assay [2], -108% (inactive); in assay [4] it was 3.49% (inactive); in [9], 119% (active). The molecule also gave a nuclei count in assay [2] of 141%. In addition, the values for the z-score in [3] (setting [10]), in assay [3] (setting [11]) and in [3] (setting [12]) were 0.401, -1.69 and 0.375, respectively. Besides, the fluorescence slope was -0.439 (inactive) in assay [5] and 0.00477 (inactive) in assay [7]. For the same molecule, in assay [6], the NADPH fluorescence slope was -0.000126 (inactive). In addition, the molecule was called inactive in assay [8].
For the molecule `CCOC(=O)N1CCN(c2ncnc3c2cnn3-c2ccc(OC)cc2)CC1`, the cell count in assay [1] amounted to 638. Also, the inhibition in [1] was -4.6% (inactive); in [2] it was -140% (inactive); in [4], 13.4% (inactive); in [9], 0.263% (inactive). Moreover, the nuclei count in assay [2] came to 149%. For the same molecule, the z-score in assay [3] (setting [10]) was 0.712; in [3] (setting [11]) it was -0.105; in [3] (setting [12]), 0.21. The fluorescence slope in assay [5] is -0.379 (inactive); in assay [7], 0.00565 (inactive). Further, in assay [6], the NADPH fluorescence slope was -4.6e-05 (inactive). For the same molecule, the molecule was called inactive in [8].
In the case of `COCCNc1ncnc2c1cnn2-c1ccc(Cl)cc1`, the cell count in assay [1] was determined as 534. The inhibition in assay [1] is -25.3% (inactive); in assay [2] it was 11.8% (inactive); in assay [4], 23.4% (inactive); in [9], 6.55% (inactive). Besides, the nuclei count in assay [2] was 184%. For the same molecule, the z-score in [3] (setting [10]) was 1.76; in assay [3] (setting [11]) it was -0.928; in assay [3] (setting [12]), -0.638. The fluorescence slope was -0.429 (inactive) in [5] and 0.00652 (inactive) in assay [7]. Moreover, the NADPH fluorescence slope in assay [6] was -5.8e-05 (inactive). The call in assay [8] was inactive.
As for `CCOC(=O)C1CCN(c2ncnc3c2cnn3-c2ccc(Cl)cc2)CC1`, the cell count in [1] turned out to be 621. Besides, the inhibition in [1] is -13.7% (inactive); in assay [2], -82.8% (inactive); in assay [4], 27.4% (inactive); in assay [9] it was -0.354% (inactive). In assay [2], this molecule came in with a nuclei count of 158%. In addition, the z-score in assay [3] (setting [10]) was 1.18; in [3] (setting [11]), -0.0217; in assay [3] (setting [12]) it was -0.611. Also, the results for the fluorescence slope in [5] and in [7] were -0.442 (inactive) and 0.00741 (inactive), respectively. Besides, the NADPH fluorescence slope in assay [6] is -1.8e-05 (inactive). For the same molecule, in assay [8], the molecule was classed as inactive.
In the case of `COc1ccccc1C(=O)Nc1cc(Cl)ccc1O`, the cell count in [1] stood at 582. For the same molecule, the inhibition was -2.4% (inactive) in [1], -76% (inactive) in [2], 9.42% (inactive) in [4] and 21.5% (inactive) in [9]. The nuclei count in [2] was 123%. In addition, the z-score was -1.1 in assay [3] (setting [10]), 0.45 in assay [3] (setting [11]) and 1.34 in assay [3] (setting [12]). Besides, the fluorescence slope in assay [5] was -0.431 (inactive); in assay [7] it was 0.00516 (inactive). Further, the NADPH fluorescence slope in assay [6] was -0.000129 (inactive). In addition, the molecule was classed as inactive in assay [8].
Consider `COc1cccc(C=NCCNC(=O)c2nonc2N)c1O`, for which the cell count in [1] came to 517. Further, the inhibition in assay [1] is -4% (inactive); in [2], 62.5% (inactive); in assay [4], 7.93% (inactive); in assay [9], -4.89% (inactive). Besides, the nuclei count in assay [2] was 169%. The z-score in assay [3] (setting [10]) is -0.652; in assay [3] (setting [11]), 2.61; in assay [3] (setting [12]) it was -0.971. Also, the fluorescence slope in [5] is -0.413 (inactive); in assay [7] it was 0.00584 (inactive). Moreover, the NADPH fluorescence slope in [6] was -3.4e-05 (inactive). Besides, the result in assay [8] was inactive.
On to `CCC(NC(=O)Nc1nccs1)(C(F)(F)F)C(F)(F)F`, for which the cell count in [1] amounted to 600. In addition, the inhibition was -9% (inactive) in assay [1], 21.5% (inactive) in assay [2], -11.4% (inactive) in assay [4] and -12.6% (inactive) in assay [9]. Further, in assay [2], the nuclei count came out at 89%. In addition, the z-score was 0.356 in assay [3] (setting [10]), 1.04 in assay [3] (setting [11]) and -0.804 in assay [3] (setting [12]). Moreover, the fluorescence slope in assay [5] is -0.475 (inactive); in assay [7], 0.0066 (inactive). Besides, the NADPH fluorescence slope in [6] is -3.1e-05 (inactive). Moreover, the call in assay [8] was inactive.
